# From ChEMBL document CHEMBL1212799 (2010)
# Legend:
# [1] = test system: Klebsiella pneumoniae; test: fT>MIC in Klebsiella pneumoniae isolate 328A at 2 gram for every 8 hrs administered as 3 hrs infusion measured over 8-16 hrs in in vitro pharmcodynamic model; type: functional
# Summary of the method: (§1)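 Samples assayed by HPLC (linear 0.25–40 µg/ml). Time free drug stayed above the modal triplicate broth-microdilution MIC (CLSI) calculated for each 8-h interval.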
# [2] = test system: Klebsiella pneumoniae; test: fT>MIC in Klebsiella pneumoniae isolate 368 at 2 gram for every 8 hrs administered as 3 hrs infusion over 24 hrs in in vitro pharmcodynamic model; type: functional
# [3] = test system: Pseudomonas aeruginosa; test: fT>MIC in Pseudomonas aeruginosa isolate 1038 at 2 gram for every 8 hrs administered as 3 hrs infusion measured over 0-8 hrs in in vitro pharmcodynamic model; type: functional
# [4] = test system: Klebsiella pneumoniae; test: Antibacterial activity against Klebsiella pneumoniae isolate 357 assessed as reduction of bacterial count at 16 ug/ml within 6 hrs in vitro pharmacodynamic model; type: functional
# [5] = test system: Pseudomonas aeruginosa; test: fT>MIC in Pseudomonas aeruginosa isolate 762 at 2 gram for every 8 hrs administered as 3 hrs infusion measured over 8-16 hrs in in vitro pharmcodynamic model; type: functional
# [6] = test system: Klebsiella pneumoniae; test: fT>MIC in Klebsiella pneumoniae isolate 328A at 2 gram for every 8 hrs administered as 3 hrs infusion measured over 0-8 hrs in in vitro pharmcodynamic model; type: functional; summary of the method: as §1
# [7] = test system: Klebsiella pneumoniae; test: Antibacterial activity against Klebsiella pneumoniae isolate 353 assessed as reduction of bacterial count at 16 ug/ml within 6 hrs in vitro pharmacodynamic model; type: functional, isoalte 353
# [8] = test system: Klebsiella pneumoniae; test: Antibacterial activity against Klebsiella pneumoniae isolate 377 assessed as reduction of bacterial count at 2 ug/ml within 6 hrs in vitro pharmacodynamic model; type: functional
# [9] = test system: Klebsiella pneumoniae; test: fT>MIC in Klebsiella pneumoniae isolate 328A at 2 gram for every 8 hrs administered as 3 hrs infusion over 24 hrs in in vitro pharmcodynamic model; type: functional; summary of the method: as §1
# [10] = test system: Klebsiella pneumoniae; test: fT>MIC in Klebsiella pneumoniae isolate 368 at 2 gram for every 8 hrs administered as 3 hrs infusion measured over 16-24 hrs in in vitro pharmcodynamic model; type: functional
# [11] = test system: Klebsiella pneumoniae; test: Antibacterial activity against Klebsiella pneumoniae isolate 334 in vitro pharmacodynamic model; type: functional
# Summary of the method: (§2)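 Simulated peak 38.4 µg/ml, trough 3.04 µg/ml. CAMHB at 37°C, 10^6 CFU/ml from overnight culture, drug started at 0.5 h. Two treated models plus one growth control. Change in log10 CFU/ml over 24 h on blood agar. Detection limit 10^1 CFU/ml.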
# [12] = test system: Klebsiella pneumoniae; test: Antibacterial activity against Klebsiella pneumoniae isolate 377 in vitro pharmacodynamic model; type: functional; summary of the method: as §2
# [13] = test system: Pseudomonas aeruginosa; test: fT>MIC in Pseudomonas aeruginosa isolate 896 at 2 gram for every 8 hrs administered as 3 hrs infusion measured over 16-24 hrs in in vitro pharmcodynamic model; type: functional
# [14] = test system: Pseudomonas aeruginosa; test: fT>MIC in Pseudomonas aeruginosa isolate 988 at 2 gram for every 8 hrs administered as 3 hrs infusion measured over 0-8 hrs in in vitro pharmcodynamic model; type: functional
# [15] = test system: Klebsiella pneumoniae; test: Antibacterial activity against Klebsiella pneumoniae isolate 328A in vitro pharmacodynamic model; type: functional
# Summary of the method: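 Inoculum 10^6 CFU/ml; dosing began 0.5 h after inoculation. Two treated models plus one untreated control per isolate; blood-agar counts; change in log10 CFU/ml over 24 h (detection limit 10^1); drug levels checked by HPLC.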
# [16] = test system: Pseudomonas aeruginosa; test: Antibacterial activity against Pseudomonas aeruginosa isolate 1177 assessed as reduction of bacterial count at 8 ug/ml within 6 hrs in vitro pharmacodynamic model; type: functional
# [17] = test system: Pseudomonas aeruginosa; test: fT>MIC in Pseudomonas aeruginosa isolate 1038 at 2 gram for every 8 hrs administered as 3 hrs infusion measured over 8-16 hrs in in vitro pharmcodynamic model; type: functional
# [18] = test system: Pseudomonas aeruginosa; test: Antibacterial activity against Pseudomonas aeruginosa isolate 1038 assessed as reduction of bacterial count at 8 ug/ml within 6 hrs in vitro pharmacodynamic model; type: functional
# [19] = test system: Klebsiella pneumoniae; test: fT>MIC in Klebsiella pneumoniae isolate 375 at 2 gram for every 8 hrs administered as 3 hrs infusion measured over 0-8 hrs in in vitro pharmcodynamic model; type: functional
# [20] = test system: Pseudomonas aeruginosa; test: fT>MIC in Pseudomonas aeruginosa isolate 762 at 2 gram for every 8 hrs administered as 3 hrs infusion measured over 16-24 hrs in in vitro pharmcodynamic model; type: functional
smiles,measurement,setting,value
C[C@@H](O)[C@H]1C(=O)N2C(C(=O)O)=C(S[C@@H]3CN[C@H](C(=O)N(C)C)C3)[C@H](C)[C@H]12 [MEROPENEM],fT>MIC,[1],72%
same,fT>MIC,[2],16%
same,fT>MIC,[3],94%
same,log10cfu,[4],>3
same,fT>MIC,[5],63%
same,fT>MIC,[6],69%
same,log10cfu,[7],>3
same,log10cfu,[8],>3
same,fT>MIC,[9],69%
same,fT>MIC,[10],0%
same,MIC,[11],32 µg/mL
same,MIC,[12],2 µg/mL
same,fT>MIC,[13],56%
same,fT>MIC,[14],47%
same,MIC,[15],8 µg/mL
same,log10cfu,[16],>=3
same,fT>MIC,[17],100%
same,log10cfu,[18],>=3
same,fT>MIC,[19],0%
same,fT>MIC,[20],56%
